Laboratory results reported in paper PMC3822768 (Bioorganic & medicinal chemistry, 2013).

How the values were obtained:
Format in all cases: cell-based, Human
[1] = system: cancer cell lines; experiment: MTT growth inhibition assay, summary over the cancer cell line panel; details: 48 h; for cytotoxicity against the cancer cell lines: MTT
[2] = system: HL-60 cells; experiment: Hoechst 33258 staining; details: HL-60, 0.25-1.0 µM, 24 h
Method in brief: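 HL-60 cells seeded at 1×10⁵ per well and incubated 24 h with test compound at 0.25, 0.5 and 1.0 µM. After phase-contrast imaging, nuclei stained with Hoechst 33258 (5 µg/mL, 10 min), washed twice with PBS and fixed in 4% PFA/PBS for 10 min at 25 °C. Apoptotic chromatin condensation or fragmentation assessed; fluorescence at ex 365/em 460 nm.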

[3] = system: cyclin B1, CDK1, caspase 3 in H460 cells; experiment: Western blot of cyclin B1, CDK1 and caspase 3, H460; details: H460, 24 h
Method in brief: (§1)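 Cells grown in RPMI-1640 with 10% FBS at 37 °C, 5% CO₂, then treated with test compound at graded concentrations for 24 h. Harvested cells lysed on ice for 30 min and spun at 12,000 g for 20 min. Protein quantified by Bradford, denatured in Tris-HCl pH 6.8/DTT/SDS loading buffer, run on 10% SDS-PAGE and transferred to nitrocellulose. Detection by chemiluminescence, with β-actin as loading control.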

[4] = system: H460 cells; experiment: Hoechst 33258 staining; details: H460, 1.0-5.0 µM, 24 h
Method in brief: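 H460 cells plated at 5×10⁴ per well and exposed to test compound at 1.0, 2.5 and 5.0 µM for 24 h. Cells photographed under phase contrast, then stained with 5 µg/mL Hoechst 33258 for 10 min, washed twice in PBS and fixed in 4% PFA/PBS for 10 min at 25 °C. Nuclei scored for chromatin condensation or fragmentation; fluorescence read at ex 365/em 460 nm.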

[5] = system: cyclin B1, CDK1, caspase 3 in HL-60 cells; experiment: Western blot of cyclin B1, CDK1 and caspase 3, HL-60; details: HL-60, 24 h
Method in brief: as §1

[6] = system: H460 cells; experiment: Cell cycle analysis by propidium iodide staining and flow cytometry, H460; details: H460, 1.0, 2.5, 5.0 µM, 24 h
Method in brief: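 After 24 h exposure to test compound at 1.0, 2.5 or 5.0 µM, H460 cells were washed in PBS and fixed overnight in 70% ice-cold ethanol at −20 °C. They were then stained in the dark for 30 min with 0.1% Triton X-100, 0.2 mg/mL RNase and 20 µg/mL propidium iodide. DNA content was measured by flow cytometry and histograms were modelled for phase distribution.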

With O=c1cc(-c2ccccc2)c2cc3c(cc2[nH]1)OCO3 [Compound 12a, 6,7-Methylenedioxy-4-phenylquinolin-2(1H)-one] the “cytotoxicity against the cancer cell lines” value (shortened to “cytotoxicity”) [1] was “poor cytotoxicity”.
For COc1ccc(-c2cc(=O)[nH]c3cc4c(cc23)OCO4)c(OC)c1 [Compound 12e, 6,7-Methylenedioxy-4-(2,4-dimethoxyphenyl)quinolin-2(1H)-one], the “apoptotic morphology by Hoechst 33258 staining” value [2] was “typical apoptotic characteristics”, the “CDK1 protein expression level” value [3] was “increased in a concentration-dependent manner” and the “caspase 3 cleavage (17 kDa)” value [3] was “induced caspase 3 cleavage”. For the same compound, the “apoptotic morphology by Hoechst 33258 staining” value [4] was “typical apoptotic characteristics”, the “CDK1 protein expression level” value [5] was “decreased in a concentration-dependent manner” and the “caspase 3 cleavage (17 kDa)” value [5] was “induced caspase 3 cleavage”. The “cyclin B1 protein expression” value [5] was “transient increase followed by a decrease” and the “percentage of G2/M cells” value [6] was “increased”.
For COc1cc(-c2cc(=O)[nH]c3cc4c(cc23)OCO4)cc(OC)c1OC [Compound 12k, 6,7-Methylenedioxy-4-(3,4,5-trimethoxyphenyl)quinolin-2(1H)-one], the IC50 ([1]; Homo sapiens, read-out: IC50 range over cancer cell lines) was 0.93 to 7.6 µM.
In the case of O=c1cc(-c2ccccc2F)c2cc3c(cc2[nH]1)OCO3 [Compound 12l, 4-(2-Fluorophenyl)-6,7-methylenedioxyquinolin-2(1H)-one], the “cytotoxicity” value [1] is reported as “weak cytotoxicity”.
With O=c1cc(-c2cccc(F)c2)c2cc3c(cc2[nH]1)OCO3 [Compound 12m, 4-(3-Fluorophenyl)-6,7-methylenedioxyquinolin-2(1H)-one] the “cytotoxicity” value [1] was “weak cytotoxicity”.
For O=c1cc(-c2ccc(F)cc2)c2cc3c(cc2[nH]1)OCO3 [Compound 12n, 4-(4-Fluorophenyl)-6,7-methylenedioxyquinolin-2(1H)-one], the “cytotoxicity” value [1] was “weak cytotoxicity”.
